ARFGAP1 inhibitor = inhibits rat ARF GTPase activating protein 1. inhibition, % at 16.5 µM. Q62848. 0.26% of 360,000 active. Arfgap1-stimulated ARF1 GTP hydrolysis, GDP FP detection;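 active = inhibition above a per-plate limit, mean inhibition of low control wells plus 3 SD, cut at about 25% in these data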
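System: truncated rat Arfgap1 GAP domain / Benchmarks: high control wells lacking Arfgap1, low control full reaction with DMSO / Times: compound-enzyme preincubation 20 min, reaction 120 min, detection 60 min, 25 °C / Repeats: one replicate per compound / Also added: human ARF1(Δ1-17)-GTP substrate / Measured by: Tracer-displacement fluorescence polarization with EDTA stop, 620/688 nm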
CendR NRP1 mod = NRP-1/CendR interaction modulation; inhibition, % at 25 µM; FAM-RPARPAR peptide binding to NRP-1, fluorescence polarization; O14786; 0.85% of 360,000 active;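 active = inhibition or corrected inhibition above about 18%, plus a signal ratio from 0.5 to 1.5, limit read from the data, passing the limit was not always enough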
Target sequence (O14786 whole entry, looked up): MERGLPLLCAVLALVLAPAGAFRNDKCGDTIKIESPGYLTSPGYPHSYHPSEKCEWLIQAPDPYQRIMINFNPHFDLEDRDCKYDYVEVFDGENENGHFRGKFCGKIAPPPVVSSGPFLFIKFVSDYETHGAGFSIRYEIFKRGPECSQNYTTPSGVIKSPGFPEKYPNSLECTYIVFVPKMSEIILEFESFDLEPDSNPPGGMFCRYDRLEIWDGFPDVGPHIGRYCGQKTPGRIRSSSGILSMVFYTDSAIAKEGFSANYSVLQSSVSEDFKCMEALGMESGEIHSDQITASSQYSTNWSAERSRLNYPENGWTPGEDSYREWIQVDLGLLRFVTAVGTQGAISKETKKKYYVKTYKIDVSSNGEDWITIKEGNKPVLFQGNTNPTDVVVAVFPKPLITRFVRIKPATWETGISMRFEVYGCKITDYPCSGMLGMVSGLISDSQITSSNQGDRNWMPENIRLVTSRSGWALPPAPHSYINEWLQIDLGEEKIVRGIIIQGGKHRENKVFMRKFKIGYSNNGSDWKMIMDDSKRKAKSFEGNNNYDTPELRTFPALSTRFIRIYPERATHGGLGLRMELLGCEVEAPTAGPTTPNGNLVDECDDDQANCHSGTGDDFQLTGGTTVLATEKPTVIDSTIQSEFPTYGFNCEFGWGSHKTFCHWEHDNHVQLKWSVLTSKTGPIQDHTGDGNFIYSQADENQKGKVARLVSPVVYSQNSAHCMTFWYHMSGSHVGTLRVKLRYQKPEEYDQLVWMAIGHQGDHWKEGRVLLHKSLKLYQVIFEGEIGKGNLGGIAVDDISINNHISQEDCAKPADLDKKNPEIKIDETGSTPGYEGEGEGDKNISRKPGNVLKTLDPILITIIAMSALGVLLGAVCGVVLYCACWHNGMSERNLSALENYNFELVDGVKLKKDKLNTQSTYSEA
ASAP1 inh = ASAP1 ArfGAP inhibition | Q9ULH1 | ASAP1-stimulated ARF1 GTP hydrolysis, GDP FP detection | inhibition, % at 16.5 µM | 0.19% of 360,000 active | AID 624377; in the data active = inhibition above about 25%
Granule exo inh = blocks lytic granule exocytosis. AID 651702. inhibition, % at 10 µM. 0.66% of 360,000 active. TALL-104 LAMP-1 surface exposure, flow cytometry; cells stimulated with thapsigargin and PMA;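 active = inhibition above about 55%, limit read from the data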
V-ATPase pH = yeast V-ATPase proton transport regulation by pHLuorin. S. cerevisiae, pHLuorin cytosolic pH fluorescence. response, % at 10 µM. 0.37% of 350,000 active. AID 504577; in the data active = response mostly above about 7.3%, no sharp cut-off; inactive = mostly below about 5.4%; note: actives read high
Each line names hits and unclear results; the compound was inactive in the other large screens; ! = not active in a repeat. An excerpt weighted towards active compounds, which were near 2.2% of everything screened.

NC(=O)c1ccccc1NC(=O)C(c1ccccc1)c1ccccc1	CendR NRP1 mod 40
COC(=O)CCCCC1SCC2NC(=O)NC21O (configuration not stated)	CendR NRP1 mod 27
Cc1noc(C)c1C(=O)Nc1ccc(F)cc1	CendR NRP1 mod 41
COc1ccc(OCC(=O)O/N=C(\N)Cc2ccc(Cl)cc2Cl)cc1	CendR NRP1 mod 46
Cc1ccc(C(O)c2ncc(-c3ccc(C(F)(F)F)cc3)[nH]2)cc1F (configuration not stated)	none (no result: V-ATPase pH)
CC(=O)Nc1ccc(S(=O)(=O)NCCC(=O)NCCCc2ccccc2)cc1	CendR NRP1 mod 22
CCCC(=O)NCc1ccc2c(c1)cc(C)n2C	ARFGAP1 inhibitor 33
Cc1cccc(NS(=O)(=O)c2ccc(C)c(C(=O)N(C)C3CCN(C)CC3)c2)c1	none
O=C(O)COc1ccccc1/C=N/NC(=O)Cc1ccccc1	none
Cc1ccc(CN2C(=O)CCC2C(=O)NC2CC2)cc1 (configuration not stated)	CendR NRP1 mod 26.5
Cc1cccc2sc(NNC(=O)c3ccc(S(=O)(=O)N4CCCC(C)C4)cc3)nc12 (configuration not stated)	V-ATPase pH 10
Cc1ccc(NC(=O)Cn2sc3nc(C)cc(C)c3c2=O)c(Cl)c1	Granule exo inh 81
COc1cc(/C=N/NC(=O)C(=O)NCC2CCCO2)ccc1O (configuration not stated)	CendR NRP1 mod 39
Cc1ccc(S(=O)(=O)N2CCOCC2)cc1NCC(=O)Nc1ccc(OC(F)(F)F)cc1	CendR NRP1 mod 19.8
O=C(Cc1ccc(Br)cc1)N1CCN(c2ccc(F)cc2)CC1	CendR NRP1 mod 23
COc1ccc(NS(=O)(=O)c2csc(C(=O)N3CCCC3)c2)c(OC)c1	CendR NRP1 mod 19
COc1ccc(Br)cc1C(=O)Nc1ccc(N2CCN(S(C)(=O)=O)CC2)cc1	none
COCCN(C)Cc1cn(-c2ccc(F)cc2F)nc1-c1ccccc1C	none
O=C(Nc1ccc(CN2CCOCC2)cc1)c1ccc(Cl)cc1	none
O=C1S/C(=C\c2ccc(N3CCOCC3)o2)C(=O)N1Cc1c(F)cccc1Cl	Granule exo inh 88
O=C(/C=C/c1cccs1)Nc1ccc(N2CCOCC2)c(S(=O)(=O)Nc2ccccc2Cl)c1	none
COCCn1c(SC(C)C(=O)NCC2CCCO2)nc2scc(-c3ccc(F)cc3)c2c1=O (configuration not stated)	none
Cc1cc(O)c2c(c1)C(=O)c1cccc(O)c1C2=O	none (no result: CendR NRP1 mod, Granule exo inh, V-ATPase pH)
COc1ccccc1NC(=O)C1=C(C)NC(=O)NC1c1ccccc1F (configuration not stated)	CendR NRP1 mod 20
C=CCN1/C(=C(\C#N)C2=NS(=O)(=O)c3ccccc32)N(C)c2ccccc21	V-ATPase pH 24
C=CC#CC[N+]1(CC#Cc2ccccc2)CCOCC1	ARFGAP1 inhibitor 97, CendR NRP1 mod 21, ASAP1 inh 87
COc1cc(NC(C)CCCNC(C)C)c2ncccc2c1OC (configuration not stated)	CendR NRP1 mod 24
CC1CCC(NC(=O)COC(=O)c2cccnc2Cl)CC1 (configuration not stated)	CendR NRP1 mod 24.1
CCOC(=O)c1ccccc1NC(=O)COC(=O)CCC(=O)c1ccccc1	none
COc1ccc([C@H]2CC(=O)C=C(c3ccccc3C(F)(F)F)C2)cc1	CendR NRP1 mod 29
CC(CN1CCCCC1)OC(=O)c1ccc2c(c1)OCCO2 (configuration not stated)	none
Nc1nc(CN2CCN(c3ccccc3F)CC2)nc(Nc2ccc3c(c2)OCCO3)n1	V-ATPase pH 16
CCCN1CCCc2cc(CN)ccc21	CendR NRP1 mod 25
Cc1cccc(S(=O)(=O)N[C@@H]2CC[C@@H](CCNS(=O)(=O)c3ccccc3F)O[C@@H]2CO)c1	none (no result: V-ATPase pH)
O=C(/C=C/c1ccccc1)c1ccccn1	CendR NRP1 mod 37
COc1ccc2nc3c(nc2c1)CCCC3	none
COc1ccc(NC(=O)CSc2ccc3c4c(cccc24)C(=O)c2ccccc2-3)cc1	none
CCc1ccc(NC(=O)CCn2nc(C)c(S(=O)(=O)N3CCCCC3)c2C)cc1	CendR NRP1 mod 24
COc1cc(CNCCc2c[nH]c3ccccc23)ccc1OCc1ccccc1F	none
CCOC(=O)c1c(C)oc2cc(Br)c(OC(=O)N3CCOCC3)cc12	CendR NRP1 mod 26
COc1ccccc1NC(=S)NNC(=O)c1ccccc1Br	CendR NRP1 mod 21
Nc1ccccc1C(=O)NN=Cc1cccc([N+](=O)[O-])c1	none (no result: V-ATPase pH)
COc1ccc([C@H]2[C@H](C(=O)OC(C)(C)C)N3N=Cc4ccccc4C3C23C(=O)c2ccccc2C3=O)cc1OC (some centres not stated)	Granule exo inh 63 (no result: ARFGAP1 inhibitor, ASAP1 inh)
CC1CCCCN1C(=O)C(=O)c1cn(CC(=O)N2CCCCCC2)c2ccccc12 (configuration not stated)	none
COC(=O)C1=C(C)N(Cc2ccc(C(F)(F)F)cc2)C(=NCC2CC2)NC1c1cccc(Cl)c1 (configuration not stated)	none (no result: CendR NRP1 mod, Granule exo inh, V-ATPase pH)
CC1(C)CC(=O)C2=C(C1)Oc1ncn3nc(-c4cccnc4)nc3c1C2c1ccccc1 (configuration not stated)	CendR NRP1 mod 31.1 (no result: V-ATPase pH)
COc1ccc(C(CNC(=O)CSc2ccccc2C)N(C)C)cc1 (configuration not stated)	none
CCC1Nc2ncnc(N3CCCCC3)c2N(Cc2ccc(C)cc2)C1=O (configuration not stated)	CendR NRP1 mod 29!
COc1cc(OC)cc(C(=O)NCC(=O)Nc2ccc(-c3ccccc3)cc2)c1	none
CCc1cccc(NS(=O)(=O)c2ccc3c(c2)N(C)CCO3)c1	none
C[C@H](CO)N1C[C@H](C)[C@H](CN(C)S(=O)(=O)c2cn(C)cn2)OCc2cnnn2CCCC1=O	none
Cc1ccccc1Nc1nc(N)nc(COC(=O)CCS(=O)(=O)c2ccccc2)n1	none
COc1c2c(c3c(c1OC)c(=O)c1ccccc1n3C)OCO2	CendR NRP1 mod 25.8
OC(c1ccccc1)(c1ccccc1)C1CCN(CCCOc2ccc(-c3cncnc3)cc2)CC1	none (no result: CendR NRP1 mod, Granule exo inh, V-ATPase pH)
Nc1[nH]c(C(=O)c2ccc(Br)cc2)c(-c2ccc(F)cc2)c1C(=O)NCCc1c[nH]c2ccccc12	none (no result: CendR NRP1 mod, Granule exo inh, V-ATPase pH)
